# Screening data (PubChem BioAssay)
# Yeast life ext = extends the lifespan of yeast. S. cerevisiae growth with nicotinamide, OD615; deaD strain in restrictive glucose medium. inhibition of the nicotinamide effect, % at 10 µM. actives 0.68% (n = 130,000);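 active = inhibition above a set limit, placed 3 SD over the median of all compounds, cut at about 26% in these data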;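 note: 0% = nicotinamide-treated wells and 100% = cells grown without nicotinamide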
#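 assay system = DeaD-strain S. cerevisiae | measured by = absorbance at 615 nm | probe or stimulus = nicotinamide 1.5 mM | buffer or medium = CSMM-D glucose medium, restrictive | times = 48 h at 30 °C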
# Yeast growth inh = yeast BB579 growth reduction in restrictive medium; AID 804; S. cerevisiae BB579 growth, OD615, 48 h; inhibition, % at 10 µM; actives 0.51% (n = 140,000);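 active = inhibition above a set limit, 3 SD over the mean compound inhibition, cut at about 44% in these data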
#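 Detection: OD615 turbidity measurement; Material: Saccharomyces cerevisiae DeaD strain BB579, replicative lifespan model yeast; Timing: 48 h exposure, 30 °C; Doses: single 10 µM dose; Medium: CSMM-D restrictive synthetic medium containing dextrose (glucose); Controls: amphotericin B at 10 µg/mL as positive control.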
# TNAP inh hi DEA = TNAP (human) inhibition, high acceptor. purified TNAP, CDP-star luminescence, 1 M DEA. inhibition, % at 20 µM. actives 0.03% (n = 200,000). AID 1135;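 active = over 50% inhibition of tissue-nonspecific alkaline phosphatase at 20 µM in the single-dose screen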;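 note: plate controls were DMSO wells for no effect and EDTA-quenched wells as full inhibition for full effect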
# Target sequence (P05186 whole entry, looked up): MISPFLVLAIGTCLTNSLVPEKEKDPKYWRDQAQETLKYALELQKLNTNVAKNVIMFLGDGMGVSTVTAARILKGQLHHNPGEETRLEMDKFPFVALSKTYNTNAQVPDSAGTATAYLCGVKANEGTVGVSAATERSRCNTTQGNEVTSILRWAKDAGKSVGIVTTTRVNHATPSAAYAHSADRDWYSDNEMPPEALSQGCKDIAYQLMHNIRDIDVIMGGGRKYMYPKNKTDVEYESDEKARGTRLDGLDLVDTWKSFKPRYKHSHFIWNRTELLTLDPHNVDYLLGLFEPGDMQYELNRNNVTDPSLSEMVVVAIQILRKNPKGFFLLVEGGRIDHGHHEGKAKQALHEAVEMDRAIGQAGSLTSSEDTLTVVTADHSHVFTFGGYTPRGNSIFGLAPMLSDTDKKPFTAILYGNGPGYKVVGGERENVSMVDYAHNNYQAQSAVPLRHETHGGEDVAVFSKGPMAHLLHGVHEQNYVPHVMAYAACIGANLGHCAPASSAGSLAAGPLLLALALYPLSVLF
# TNAP act hi DEA = increases human TNAP activity under high phosphate acceptor concentration; purified TNAP, CDP-star luminescence, 1 M DEA, 30 min; hits give high values; 0 = EDTA background, 1 = DMSO-only activity; activation factor at 20 µM; 200,000 tested, under 10 active; AID 1136;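 active = activation factor at least 2 at 20 µM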
#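 Control set: EDTA negative control, DMSO positive control / Assay system: human TNAP / Quantity: TNAP 1/800 final / Evaluation: TNAP activation factor scaled between EDTA and DMSO control wells / Measured by: luminescent substrate turnover signal / Compound dosing: one dose, 20 µM / Times: 30 min enzyme reaction at room temperature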
# RAM network inh = yeast RAM network inhibition; S. cerevisiae dse1pr::URA3 reporter, 5-FOA growth OD615, 2 d; analog-sensitive cbk1-as2 kinase mutant strain; inhibition, % at 50 µM; actives 1.8% (n = 190,000); AID 868;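 active = inhibition above a set limit, 3 SD over mean compound inhibition, cut at about 8.4% in these data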;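 note: 0% = DMSO-only wells with no growth and 100% = 10 µM 1-NA-PP1 full growth; inhibition rescues growth on 5-FOA so higher OD means more RAM inhibition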
# TNAP inh noacc = blocks human TNAP activity with no phosphate acceptor present. P05186. purified TNAP, CDP-star luminescence, 30 min. inhibition, % at 20 µM. actives 0.26% (n = 200,000);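 active = tissue-nonspecific alkaline phosphatase inhibition above about 50% at 20 µM in the single-dose screen, limit read from the data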;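 note: 0% = DMSO negative control and 100% = EDTA positive control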
# An asterisk follows results filed as active; i = inactive; · = no result given. Hits are enriched below; roughly 2.8% of the tested compounds scored in any of these assays.
SMILES,Yeast life ext,Yeast growth inh,TNAP inh hi DEA,TNAP act hi DEA,RAM network inh,TNAP inh noacc
O=C(/C=C/c1ccccc1)c1cc(Br)ccc(=O)c1O,-17.3,88.0*,13.4,0.9,0.1,9.7
Cc1[nH]n(-c2ccccc2)c(=O)c1C(c1cccc([N+](=O)[O-])c1)c1c(C)[nH]n(-c2ccccc2)c1=O,29.9*,-30.6,5.0,0.9,6.7,-1.2
COc1cc(/C=C2/S/C(=N/S(=O)(=O)c3ccccc3)NC2=O)c([N+](=O)[O-])cc1OC,-3.1,-47.3,2.8,1,9.4*,-10.0
CCOc1ccc(C2N(c3ccc(F)cc3)C(=O)C3CCCN32)cc1OC (stereo unspecified),-11.1,-28.7,-5.2,1.1,0.1,-17.9
COC(=O)c1cc(NS(=O)(=O)c2ccc(N3CCC(C)CC3)c([N+](=O)[O-])c2)cc(C(=O)OC)c1,1.1,-1.3,7.8,0.9,2.4,-2.7
CCc1ccc2[nH]c(=O)c(CN(Cc3ccccc3)C(=O)Nc3ccccc3OC)cc2c1,-9.6,-38.2,-2.3,1,5.1,-3.7
COc1cccc(C(=O)Nc2ccc(S(=O)(=O)NCc3ccco3)cc2)c1,-2.8,-19.3,-6.1,1.1,2.8,-18.0
Cc1cc(NCc2ccccn2)n2c(nc3ccccc32)c1C#N,·,·,-0.3,1,0.4,-12.3
COC(=O)c1cc(-c2ccc(OC)c(OC)c2)n[nH]1,2.6,26.4,0.0,1,0.5,8.6
CN=Cc1nc(-c2ccccc2)oc1O,·,-4.3,-1.8,1,0.0,-3.9
COc1cc(OC)cc(-c2nc3ccccc3c(=O)n2OC(=O)c2ccc(C)c(C)c2)c1,63.7*,-37.5,-5.0,1.1,3.9,-22.1
CCCOC(=O)c1ccc(Oc2cn[nH]c2-c2ccc(OC)cc2O)cc1,-7.3,69.1*,-6.1,1.1,5.1,-17.8
CNC(=S)NC1CC2CCCC(C1)N2Cc1ccco1 (stereo unspecified),68.4*,-37.4,-7.6,1.1,0.5,-13.3
O=C(O)CCC(=O)Nc1ccc(C(=O)OCC(=O)c2ccc(Cl)cc2Cl)cc1,·,·,-1.3,1,8.7*,-2.4
COCN(C#N)c1nc(N(C)C)nc(N(C)C)n1,·,·,-7.4,1.1,-0.6,-13.0
Cc1cccc(OCCOc2ccc(/C=N/NC(=O)Cc3nnc(N)s3)cc2)c1,-9.4,-31.4,-3.8,1,1.9,-9.6
Cc1cc(C)c(S(=O)(=O)Nc2ccc(O)c(Sc3ncn[nH]3)c2)c(C)c1,13.5,15.4,1.1,1,2.1,72.4*
O=C(COc1ccc(S(=O)(=O)NC2CCCCC2)cc1Cl)NCC1CCCO1 (stereo unspecified),-10.3,-8.9,-2.8,1,-0.8,-6.8
O=C(CSc1nnnn1-c1ccc(F)cc1)c1ccc(O)c(O)c1,·,·,14.8,0.9,3.5,75.3*
CCSC1=N/C(=C\c2cccc(F)c2)C(=O)S1,4.4,-33.8,0.6,1,-1.5,-8.9
O=C(CSc1n[nH]c(-c2ccccc2Cl)n1)NCc1cccc(C(=O)O)c1,·,·,-0.2,1,3.8,93.0*
NC(=O)NC(=O)COC(=O)c1ccc(Cl)c(S(=O)(=O)N(Cc2ccccc2)c2ccc(Cl)cc2)c1,-0.6,-43.7,-3.7,1,10.1*,-18.1
N#C/C(=C\c1ccc(-c2ccccc2)cc1)c1nc(-c2ccco2)cs1,2.4,-50.0,8.0,0.9,8.4*,-4.0
O=C(Cc1ccccc1)c1nnc(-c2ccccc2)o1,·,·,-0.7,1,2.2,-4.4
O=C1NC(=S)S/C1=C\c1ccc(SCc2ccccc2)o1,5.2,-26.2,15.5,0.8,10.0*,-4.4
SMILES,Yeast life ext,Yeast growth inh,TNAP inh hi DEA,TNAP act hi DEA,RAM network inh,TNAP inh noacc
Cc1cc(Cl)ccc1OC(C)C(=O)Nc1ccccc1N1CCOCC1 (stereo unspecified),-6.8,-18.7,-7.1,1.1,9.5*,-13.6
COC(=O)C1C(c2ccccc2)C(C(=O)OCc2ccco2)C1c1ccccc1 (stereo unspecified),·,-46.6,-2.9,1,8.5*,-6.7
CC(C)CC(=O)O/N=C1\C(=O)N(Cc2ccc(Cl)cc2)c2ccc([N+](=O)[O-])cc21,0.7,-25.5,-0.3,1,8.4*,-3.5
Cn1cccc1C(=O)NC(=O)CSc1cccc[n+]1[O-],-11.0,95.1*,-1.4,1,-0.1,-6.7
CCOc1ccc(S(=O)(=O)N(C)c2ccc(OCC(=O)NCc3cccnc3)cc2)cc1,·,·,-3.1,1,-1.0,-11.5
S=C(NCc1ccncc1)Nc1cccc(Cl)c1,9.1,-39.1,-7.7,1.1,1.3,-1.2
Cc1ccc(S(=O)(=O)Nc2ccccc2C=Nc2cccc(C)c2C)cc1,11.3,-40.9,-1.9,1,1.1,-8.8
O=S(=O)(CC(CN1CCCCC1)N1CCCCC1)c1ccc2ccccc2c1 (stereo unspecified),·,·,2.2,1,1.1,-7.2
COc1cc2c(cc1NC(=O)C(C)OC(=O)c1ccc(S(=O)(=O)Nc3ccccc3Cl)cc1)oc1ccccc12 (stereo unspecified),·,·,-10.6,1.1,11.0*,-0.3
CN1CCN(C2=Cc3cc(Cl)ccc3Sc3cc(F)ccc32)CC1,·,97.9*,2.4,1,2.9,-4.5
CN1C(=O)NC(c2ccc(O)cc2)C(C(=O)c2cccs2)C1(O)C(F)(F)F (stereo unspecified),33.6*,-15.2,-1.2,1,0.7,-9.9
CCCc1cc(NCc2ccccn2)n2c(nc3ccccc32)c1C#N,·,·,-7.3,1.1,11.0*,-29.2
COc1ccc(NC(=O)C23CC4CC(C2)CC(c2ccc(C)cc2)(C4)C3)cc1,-4.7,-2.8,-11.0,1.1,2.1,-14.5
NS(=O)(=O)c1ccc(NC(=O)C(Sc2ccccc2)c2ccccc2)cc1 (stereo unspecified),-2.7,-13.0,-2.8,1,1.8,-11.6
O=Cc1c(Sc2ccccn2)nc2ccccn2c1=O,·,-0.2,-1.0,1,0.7,-1.7
Cc1ccc(C)c(C(=O)COC(=O)c2cc(Cl)nc3ccccc23)c1,2.7,-53.8,-1.4,1,9.6*,-18.5
COc1cc(OC)c(C2N(c3ccc(Cl)cc3)C(=O)C3CCCN32)cc1OC (stereo unspecified),-10.3,-8.4,-4.3,1,0.3,-15.2
O=c1cc(O)c2c(=O)n(-c3ccccc3)c3c(c2o1)CCCCC3,77.5*,-56.2,-1.1,1,-0.4,-7.8
CN(Cc1cccs1)C(=O)CSc1nnnn1C,-13.1,-54.0,-2.9,1,1.3,-14.5
CCn1c2ccccc2c2cc(NC(=O)COc3ccccc3OC)ccc21,-5.8,-9.3,-2.7,1,9.6*,-4.9
O=C(c1ccc(S(=O)(=O)Nc2ccc(F)cc2)cc1)N1CCN(C(=O)c2ccco2)CC1,-9.7,-66.4,-1.8,1,2.6,-2.1
O=C(O)CCCCCNS(=O)(=O)c1c(Cl)cccc1Cl,-13.1,-21.9,3.6,1,-0.8,-9.2
Cc1cc(C(=O)COC(=O)c2ccc[nH]c2=O)c(C)n1-c1ccccc1,21.6,59.1*,-1.9,1,-1.3,-14.1
